Entries after “also recorded” stand apart in the source; their conditions may differ. Where two headings read alike, the source gives them in different places.
Tests used:
[1] = Pharmacokinetics of gefitinib in plasma; format: in vivo, human
Phase I dose escalation = format: in vivo, human
[2] = system: proapoptotic BIM protein (BIMEL); assay: Pharmacodynamics: western blotting of PBMC protein, BIMEL; format: in vivo, human
[3] = Pharmacokinetics of vorinostat in serum; format: in vivo, human; settings: for AUC(0-t): AUC last
How it was run: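 Patients with EGFR-mutated (exon 19 deletion or L858R) NSCLC carrying the BIM deletion polymorphism received oral vorinostat once daily on days 1-7 (200, 300 or 400 mg) with oral gefitinib 250 mg once daily, in 14-day cycles. Vorinostat was quantified in serum. Tmax is given as a median, and t1/2 and Cmax as mean ± SD per dose level.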

[4] = system: T790M‐positive EGFR‐mutated NSCLC cells; settings: in vitro; cited from earlier work
[5] = system: BIM deletion polymorphism‐positive EGFR‐mutated NSCLC cell lines (PC‐3); settings: cited from earlier work
[6] = biweekly, plus erlotinib 150 mg daily or gefitinib 250 mg daily; cited from earlier work
[7] = system: acetylated histone H3 (Lys27); assay: Pharmacodynamics: western blotting of PBMC protein, acetylated histone H3; format: in vivo, human
[8] = 4 h after dose on day 2 of cycle 1, all levels
[9] = human, po, 200 mg, mean (SD), vorinostat Level 1 (200 mg) oral, n=3
[10] = human, po, 200 mg, median (range), vorinostat Level 1 (200 mg) oral, n=3

## COc1cc2ncnc(Nc3ccc(F)c(Cl)c3)c2cc1OCCCN1CCOCC1 [Gefitinib]
[1]; gefitinib 250 mg, vorinostat 200 mg group
  Median T max of gefitinib: 4 h
Phase I dose escalation; daily, with vorinostat 400 mg/day biweekly
  Recommended phase II dose (RP2D) of gefitinib: 250 mg

## O=C(CCCCCCC(=O)Nc1ccccc1)NO [Vorinostat, suberoylanilide hydroxamic acid]
[2]; [8]
  Patients with increased proapoptotic BIM protein (BIMEL) expression: 5/11
[2]; 4 h after dose on day 2 of cycle 1, all levels, listed as vorinostat
  Patients with increased proapoptotic BIM protein (BIMEL) expression: five of 11
[2]; all levels
  Patients with increased proapoptotic BIM protein (BIMEL) expression: 45.5%
[2]; level 1 (200 mg)
  Patients with increased proapoptotic BIM protein (BIMEL) expression: 1/3
[2]; level 2 (300 mg)
  Patients with increased proapoptotic BIM protein (BIMEL) expression: 3/3
[2]; level 3 (400 mg)
  Patients with increased proapoptotic BIM protein (BIMEL) expression: 1/5
[3]; human, po, 200 mg
  half-life: 3.6 h
[3]; [9]
  AUC(0-inf): 2.43 µM·h
  AUC(0-t): 2.34 µM·h
[3]; [10]
  AUC(0-inf): 2.83 µM·h
  AUC(0-t): 2.72 µM·h
[3]; human, po, 200 mg, C max, mean (SD), vorinostat Level 1 (200 mg) oral, n=3
  Cmax: 602 nM
[3]; human, po, 300 mg
  Tmax: 3.3 h
[3]; human, po, 400 mg
  Tmax: 3.5 h
  half-life: 2.1 h
[3]; read-out: C max, median (range), vorinostat Level 1 (200 mg) oral, n=3
  Cmax: 615 nM
[3]; read-out: C max, median (range), vorinostat Level 3 (400 mg) oral, n=6
  Cmax: 944 nM
[3]; vorinostat Level 1 (200 mg) oral, n=3
  T max, median (range): 2.0 (1.1‐4.0) h
[3]; vorinostat Level 3 (400 mg) oral, n=6
  T max, median (range): 4.0 (0.9‐4.1) h
[1]; vorinostat 200, 300, 400 mg groups compared
  Effect of vorinostat on the pharmacokinetics of gefitinib: unlikely to affect the pharmacokinetics of gefitinib; also recorded: did not affect the dynamics of gefitinib
[4]
  Sensitization of cells to gefitinib: did not sensitize T790M‐positive EGFR‐mutated NSCLC cells to gefitinib
Phase I dose escalation; biweekly, combined with gefitinib 250 mg daily
  Recommended phase II dose (RP2D) of vorinostat: 400 mg/day
Phase I dose escalation; combined with gefitinib
  Recommended phase II dose (RP2D) of vorinostat: 400 mg
[5]
  Resensitization of cells to EGFR-TKI by addition of vorinostat: could resensitize these cells to EGFR‐TKI
[6]
  Recommended dose of vorinostat: 400 mg/day
[7]; [8]
  Patients with increased acetylated histone H3 protein expression: 10/11
[7]; all levels
  Patients with increased acetylated histone H3 protein expression: 91%
[7]; level 1 (200 mg)
  Patients with increased acetylated histone H3 protein expression: 3/3
[7]; level 2 (300 mg)
  Patients with increased acetylated histone H3 protein expression: 3/3
[7]; level 3 (400 mg)
  Patients with increased acetylated histone H3 protein expression: 4/5

## C=CC(=O)Nc1cc(Nc2nccc(-c3cn(C)c4ccccc34)n2)c(OC)cc1N(C)CCN(C)C [osimertinib]
[5]
  Sensitivity to osimertinib-induced apoptosis: resistant to osimertinib‐induced apoptosis

Source: paper PMC7004511 (Cancer Science, 2020)
